Source: article PMC12951621 (Toxicology, 2025)
One block for each molecule: values may come before it.

Columns and labels:
hTERT-RPTEC-OAT1 [1] = experiment: Directional transport, recovery and P ratio, hTERT-RPTEC-OAT1 Transwells; assay type: in vitro ADME, human; settings: for Recovery pattern, apical (A→B) versus basolateral (B→A) treatment: 24 h, donor and recipient media and cell lysates
Summary of the method: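 hTERT-RPTEC-OAT1 cells seeded on fibronectin-coated (100 μg/mL, 1 h, 37°C) Transwells at 22,050 cells/insert. Cultured 2 days at 37°C, 5% CO2; inserts under 65 Ω×cm2 TEER excluded. Test compound (PFAS 5 μM final) added apically (A→B) or basolaterally (B→A), fresh medium opposite. Both chambers sampled at 4 and 24 h; cells lysed (M-PER, 10 min, RT) at 24 h. LC-MS/MS after acetonitrile precipitation with internal standards. Three-compartment Bayesian MCMC fit gave P1–P4; P ratio = P2P4/P1P3; n ≥ 4.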

hTERT-RPTEC [2] = experiment: Uptake / intracellular accumulation and P ratio, hTERT-RPTEC in 96-well plates; assay type: in vitro ADME, human; settings: 24 h, cell lysates and media
Summary of the method: (§1)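 Cells seeded uncoated at 32,000 per well in 96-well plates, grown 6 days at 37°C, 5% CO2, medium changed every 48 h. Exposed to test compound in 150 μL medium (PFAS 5 μM final). Medium sampled at 4 and 24 h; cells PBS-rinsed and M-PER lysed at 24 h. Acetonitrile precipitation with internal standards, then LC-MS/MS. Two-compartment model, P ratio = medium/cell concentration; n ≥ 3.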

hTERT-RPTEC-OAT1 [3] = assay type: in vitro ADME, human; settings: 96-well plates; for Accumulation in cells versus medium: 24 h, cell lysates and media, OAT1-overexpressing cells
Summary of the method: as §1

[4] = set-up: species or system human; settings: index chemical half-life 3.14 years divided by relative renal clearance
hTERT-RPTEC-OAT1 [5] = experiment: TEER barrier integrity, hTERT-RPTEC-OAT1 Transwells; assay type: cell-based, human; settings: 24 hrs post-treatment
Summary of the method: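 Resistance read with an epithelial voltohmmeter and Ag/AgCl probes after treatment. Blank-membrane resistance subtracted, then multiplied by 0.143 cm2 growth area; reported as Ω×cm2. Pre-treatment cultures under 65 Ω×cm2 excluded; n ≥ 4.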

hTERT-RPTEC-OAT1 [6] = experiment: LDH release; assay type: cell-based, human; settings: 24 hrs exposure, relative to vehicle controls, 96-well plates
Summary of the method: (§2)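 LDH activity measured with a biochemical kit in medium sampled after 24 h exposure to test compound. Expressed as % of vehicle-treated cultures. Compared by one-way ANOVA with Dunnett's post hoc test (p < 0.05). Replicates: n ≥ 3 in 96-well plates, n ≥ 4 in Transwells.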

hTERT-RPTEC-OAT1 [7] = experiment: LDH release; assay type: cell-based, human; settings: 24 hrs exposure, relative to vehicle controls, Transwells
Summary of the method: as §2

hTERT-RPTEC [8] = experiment: LDH release; assay type: cell-based, human; settings: 24 hrs exposure, relative to vehicle controls, 96-well plates
Summary of the method: as §2

hTERT-RPTEC-OAT1 [9] = tested on: hTERT-RPTEC-OAT1; set-up: species or system human; settings: 96-well plates, two-compartment model
Summary of the method: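 96-well P ratio (medium/cell concentration, two-compartment model, assuming P1 = P2) entered a physiologically based kidney model. CLrenal,free was calculated from renal arterial blood flow (QK), proximal tubule flow (QPT) and P ratio, and predictions were set against literature human in vivo values.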

[10] = applied from the basolateral side (B→A)

- Accumulation in cells versus medium (hTERT-RPTEC [2]): tended to accumulate more in cells
- Accumulation in cells versus medium (hTERT-RPTEC-OAT1 [3]): tended to accumulate more in cells
Structure (SMILES): O=S(=O)(O)CCC(F)(F)C(F)(F)C(F)(F)C(F)(F)C(F)(F)C(F)(F)C(F)(F)C(F)(F)F [8:2 FTS, 8:2 Fluorotelomer sulfonic acid]
- Recovery pattern, apical (A→B) versus basolateral (B→A) treatment (hTERT-RPTEC-OAT1 [1]): divergent recovery patterns depending on dosing orientation

Structure (SMILES): O=S(=O)(O)C(F)(F)C(F)(F)C(F)(F)C(F)(F)F [PFBS, Perfluorobutanesulfonic acid]
- Predicted human half-life [4]: Days/Months

Structure (SMILES): O=C(O)C(F)(F)C(F)(F)C(F)(F)C(F)(F)C(F)(F)C(F)(F)C(F)(F)C(F)(F)C(F)(F)F [PFDA, Perfluorodecanoic acid]
- Recovery pattern, apical (A→B) versus basolateral (B→A) treatment (hTERT-RPTEC-OAT1 [1]): divergent recovery patterns depending on dosing orientation
- TEER (hTERT-RPTEC-OAT1 [5]; [10]): small but significant decrease in TEER
- Accumulation in cells versus medium (hTERT-RPTEC [2]): tended to accumulate more in cells
- Accumulation in cells versus medium (hTERT-RPTEC-OAT1 [3]): tended to accumulate more in cells

Structure (SMILES): O=C(O)C(F)(F)C(F)(F)C(F)(F)C(F)(F)C(F)(F)F [PFHxA, Perfluorohexanoic acid]
- Predicted human half-life [4]: Days/Months

Structure (SMILES): O=C(O)C(F)(F)C(F)(F)C(F)(F)C(F)(F)C(F)(F)C(F)(F)C(F)(F)F [PFOA, Perfluorooctanoic acid]
- LDH release (hTERT-RPTEC-OAT1 [6]): small but significant increase in LDH release

Structure (SMILES): O=S(=O)(O)C(F)(F)C(F)(F)C(F)(F)C(F)(F)C(F)(F)C(F)(F)C(F)(F)C(F)(F)F [PFOS, Perfluorooctanesulfonic acid]
- Recovery pattern, apical (A→B) versus basolateral (B→A) treatment (hTERT-RPTEC-OAT1 [1]): divergent recovery patterns depending on dosing orientation

Structure (SMILES): O=C(O)C(F)(F)C(F)(F)C(F)(F)C(F)(F)C(F)(F)C(F)(F)C(F)(F)C(F)(F)C(F)(F)C(F)(F)F [PFUnDA, Perfluoroundecanoic acid]
- Recovery pattern, apical (A→B) versus basolateral (B→A) treatment (hTERT-RPTEC-OAT1 [1]): divergent recovery patterns depending on dosing orientation
- TEER (hTERT-RPTEC-OAT1 [5]; [10]): small but significant decrease in TEER
- Accumulation in cells versus medium (hTERT-RPTEC [2]): tended to accumulate more in cells
- Accumulation in cells versus medium (hTERT-RPTEC-OAT1 [3]): tended to accumulate more in cells

- TEER (hTERT-RPTEC-OAT1 [5]): pronounced reduction in TEER
- LDH release (hTERT-RPTEC-OAT1 [7]): significant LDH release
- LDH release (hTERT-RPTEC [8]): significant LDH release
- LDH release (hTERT-RPTEC-OAT1 [6]): significant LDH release
Structure (SMILES): CCCCCCCC[N+](CCCCCCCC)(CCCCCCCC)CCCCCCCC.[Br-] [TAB, tetraoctyl ammonium bromide, reference compound]

- Intracellular association (hTERT-RPTEC-OAT1 [1]; ratios of measured concentrations): higher intracellular association
- Predicted renal clearance, OAT1-overexpressing cells versus parental cells (hTERT-RPTEC-OAT1 [9]): significantly lower
- P ratio, OAT1-overexpressing cells versus parental cells (hTERT-RPTEC-OAT1 [3]): roughly 100 fold lower
Structure (SMILES): C[C@H](Cn1cnc2c(N)ncnc21)OCP(=O)(O)O [Tenofovir, Tenofovir (TFV), reference compound]
- Accumulation in cells versus medium (hTERT-RPTEC-OAT1 [3]): enhanced accumulation in the OAT1-overexpressing cells
